Assay results reported in ChEMBL document CHEMBL5058577, “EUbOPEN Chemogenomics Library 2 (Multiplex)” (2022).

Tested on: U2OS
Test: Multiplex assay against U2OS
Assay type: toxicity, cell-based
Settings: human
Procedure, shortened: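 Live cells were stained at seeding with Hoechst33342, BioTracker Green Microtubule Cytoskeleton Dye, MitoTracker Red and Annexin V Alexa Fluor 680. Following compound addition, they were imaged on a CQ1 microscope at 37°C and 5% CO2 and gated by CellPathfinder machine learning into Hoechst high-intensity objects or normal cells, with normal cells split into healthy, pyknosed or fragmented nuclei and pyknosed cells into mitotic or apoptotic. Tubulin, mitochondrial-mass and membrane-permeability phenotypes are per cents of healthy-nucleus cells.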

[1] = 12 h, 1 µM, compound concentration 1 uM, replicate 1
[2] = 12 h, 1 µM, compound concentration 1 uM, replicate 2
[3] = 12 h, 10 µM, compound concentration 10 uM, replicate 1
[4] = 12 h, 10 µM, compound concentration 10 uM, replicate 2
[5] = 24 h, 1 µM, compound concentration 1 uM, replicate 1
[6] = 24 h, 1 µM, compound concentration 1 uM, replicate 2
[7] = 24 h, 10 µM, compound concentration 10 uM, replicate 1
[8] = 24 h, 10 µM, compound concentration 10 uM, replicate 2
[9] = 48 h, 1 µM, compound concentration 1 uM, replicate 1
[10] = 48 h, 1 µM, compound concentration 1 uM, replicate 2
[11] = 48 h, 10 µM, compound concentration 10 uM, replicate 1
[12] = 48 h, 10 µM, compound concentration 10 uM, replicate 2

COc1cccc2c1c(NS(=O)(=O)c1ccc(Cl)s1)nn2Cc1cccc(CNC(=O)C(C)(C)O)c1
Population Apoptotic (%) [1]: 86%
Population Fragmented Nuclei (%) [1]: 23%
Population Healthy Nuclei (%) [1]: 67%
Population Hoechst High Intensity Objects (%) [1]: 3%
Population Membrane Permeable-Phenotype (%) [1]: 4%
Population Mitochondria Different-Phenotype (%) [1]: 1%
Population Mitotic Cells (%) [1]: 13%
Population Normal (%) [1]: 96%
Population Pyknosed Nuclei (%) [1]: 9%
Population Tubulin-Different-Phenotype (%) [1]: 1%
Total Cell Count [1]: 261
Population Apoptotic (%) [2]: 81%
Population Fragmented Nuclei (%) [2]: 29%
Population Healthy Nuclei (%) [2]: 64%
Population Hoechst High Intensity Objects (%) [2]: 6%
Population Membrane Permeable-Phenotype (%) [2]: 7%
Population Mitochondria Different-Phenotype (%) [2]: 3%
Population Mitotic Cells (%) [2]: 18%
Population Normal (%) [2]: 93%
Population Pyknosed Nuclei (%) [2]: 5%
Population Tubulin-Different-Phenotype (%) [2]: 6%
Total Cell Count [2]: 201
Population Apoptotic (%) [3]: 76%
Population Fragmented Nuclei (%) [3]: 26%
Population Healthy Nuclei (%) [3]: 65%
Population Hoechst High Intensity Objects (%) [3]: 1%
Population Membrane Permeable-Phenotype (%) [3]: 6%
Population Mitochondria Different-Phenotype (%) [3]: 2%
Population Mitotic Cells (%) [3]: 23%
Population Normal (%) [3]: 98%
Population Pyknosed Nuclei (%) [3]: 8%
Population Tubulin-Different-Phenotype (%) [3]: 4%
Total Cell Count [3]: 264
Population Apoptotic (%) [4]: 83%
Population Fragmented Nuclei (%) [4]: 25%
Population Healthy Nuclei (%) [4]: 70%
Population Hoechst High Intensity Objects (%) [4]: 5%
Population Membrane Permeable-Phenotype (%) [4]: 8%
Population Mitochondria Different-Phenotype (%) [4]: 3%
Population Mitotic Cells (%) [4]: 16%
Population Normal (%) [4]: 94%
Population Pyknosed Nuclei (%) [4]: 4%
Population Tubulin-Different-Phenotype (%) [4]: 2%
Total Cell Count [4]: 140
Population Apoptotic (%) [5]: 96%
Population Fragmented Nuclei (%) [5]: 20%
Population Healthy Nuclei (%) [5]: 70%
Population Hoechst High Intensity Objects (%) [5]: 1%
Population Membrane Permeable-Phenotype (%) [5]: 5%
Population Mitochondria Different-Phenotype (%) [5]: 1%
Population Mitotic Cells (%) [5]: 3%
Population Normal (%) [5]: 98%
Population Pyknosed Nuclei (%) [5]: 8%
Population Tubulin-Different-Phenotype (%) [5]: 3%
Total Cell Count [5]: 307
Population Apoptotic (%) [6]: 90%
Population Fragmented Nuclei (%) [6]: 28%
Population Healthy Nuclei (%) [6]: 66%
Population Hoechst High Intensity Objects (%) [6]: 5%
Population Membrane Permeable-Phenotype (%) [6]: 8%
Population Mitochondria Different-Phenotype (%) [6]: 3%
Population Mitotic Cells (%) [6]: 9%
Population Normal (%) [6]: 94%
Population Pyknosed Nuclei (%) [6]: 4%
Population Tubulin-Different-Phenotype (%) [6]: 6%
Total Cell Count [6]: 242
Population Apoptotic (%) [7]: 90%
Population Fragmented Nuclei (%) [7]: 25%
Population Healthy Nuclei (%) [7]: 64%
Population Hoechst High Intensity Objects (%) [7]: 1%
Population Membrane Permeable-Phenotype (%) [7]: 5%
Population Mitochondria Different-Phenotype (%) [7]: 3%
Population Mitotic Cells (%) [7]: 10%
Population Normal (%) [7]: 98%
Population Pyknosed Nuclei (%) [7]: 10%
Population Tubulin-Different-Phenotype (%) [7]: 2%
Total Cell Count [7]: 304
Population Apoptotic (%) [8]: 88%
Population Healthy Nuclei (%) [8]: 68%
Population Hoechst High Intensity Objects (%) [8]: 5%
Population Membrane Permeable-Phenotype (%) [8]: 8%
Population Mitochondria Different-Phenotype (%) [8]: 4%
Population Mitotic Cells (%) [8]: 11%
Population Normal (%) [8]: 94%
Population Pyknosed Nuclei (%) [8]: 5%
Total Cell Count [8]: 167
Population Apoptotic (%) [9]: 95%
Population Fragmented Nuclei (%) [9]: 14%
Population Healthy Nuclei (%) [9]: 76%
Population Hoechst High Intensity Objects (%) [9]: 1%
Population Membrane Permeable-Phenotype (%) [9]: 4%
Population Mitochondria Different-Phenotype (%) [9]: 1%
Population Mitotic Cells (%) [9]: 4%
Population Normal (%) [9]: 98%
Population Pyknosed Nuclei (%) [9]: 9%
Population Tubulin-Different-Phenotype (%) [9]: 2%
Total Cell Count [9]: 463
Population Apoptotic (%) [10]: 74%
Population Fragmented Nuclei (%) [10]: 22%
Population Healthy Nuclei (%) [10]: 68%
Population Hoechst High Intensity Objects (%) [10]: 7%
Population Membrane Permeable-Phenotype (%) [10]: 5%
Population Mitochondria Different-Phenotype (%) [10]: 4%
Population Mitotic Cells (%) [10]: 25%
Population Normal (%) [10]: 92%
Population Tubulin-Different-Phenotype (%) [10]: 5%
Total Cell Count [10]: 314
Population Apoptotic (%) [11]: 93%
Population Fragmented Nuclei (%) [11]: 20%
Population Healthy Nuclei (%) [11]: 71%
Population Hoechst High Intensity Objects (%) [11]: 2%
Population Membrane Permeable-Phenotype (%) [11]: 5%
Population Mitochondria Different-Phenotype (%) [11]: 2%
Population Mitotic Cells (%) [11]: 6%
Population Normal (%) [11]: 97%
Population Pyknosed Nuclei (%) [11]: 8%
Population Tubulin-Different-Phenotype (%) [11]: 3%
Total Cell Count [11]: 413
Population Apoptotic (%) [12]: 100%
Population Fragmented Nuclei (%) [12]: 22%
Population Hoechst High Intensity Objects (%) [12]: 3%
Population Mitochondria Different-Phenotype (%) [12]: 3%
Population Mitotic Cells (%) [12]: 0%
Population Normal (%) [12]: 96%
Population Pyknosed Nuclei (%) [12]: 5%
Total Cell Count [12]: 235
